In test [1] the test system is Pseudomonas aeruginosa. The experiment in a line: microbe, parasite or virus in culture. To be noted: ATCC 27853, 24 h. In kind it is functional.
The subject of test [2] is Staphylococcus aureus. The experiment in a line: microbe, parasite or virus in culture. In kind it is functional. The settings on record: ATCC 25923, 5 h.
For test [3], the system named is Staphylococcus epidermidis. Put plainly: Antibacterial activity against penicillin-resistant Staphylococcus epidermidis clinical isolates after 24 hrs by broth microdilution method. In kind it is functional. A general note: In broth dilution the organism is exposed to a series of concentrations in liquid medium.
Test [4] has as its system Staphylococcus epidermidis. Put plainly: Ratio of curcumin MIC to compound MIC for Staphylococcus epidermidis. In kind it is functional.
Test [5] concerns Escherichia coli. The experiment in a line: microbe, parasite or virus in culture. The class given is functional. The settings on record: ATCC 25922, 5 h.
Test [6] has as its system Bacillus subtilis. The experiment in a line: microbe, parasite or virus in culture. In kind it is functional. The settings on record: ATCC 9372, 5 h.
Test [7] concerns Staphylococcus aureus. Put plainly: Antibacterial activity against penicillin-resistant Staphylococcus aureus clinical isolates after 24 hrs by broth microdilution method. The class given is functional.
Test [8] has as its system Escherichia coli. Put plainly: microbe, parasite or virus in culture. The settings on record: ATCC 25922, 24 h. In kind it is functional.
Test [9] deals with Streptococcus pyogenes. The experiment in a line: Antibacterial activity against penicillin-susceptible Streptococcus pyogenes clinical isolates after 24 hrs by broth microdilution method. The class given is functional.
Test [10] has as its system Staphylococcus epidermidis. The experiment in a line: Ratio of cinnamic acid MIC to compound MIC for Staphylococcus epidermidis. The class given is functional.
Test [11] concerns Staphylococcus aureus. The experiment in a line: microbe, parasite or virus in culture. In kind it is functional. The settings on record: ATCC 25923, 24 h.
Test [12] relates to Bacillus subtilis. The experiment in a line: microbe, parasite or virus in culture. In kind it is functional. To be noted: ATCC 9372, 24 h.
Test [13] deals with Staphylococcus epidermidis. The experiment in a line: Ratio of ciprofloxacin MIC to compound MIC for Staphylococcus epidermidis. The class given is functional.
Test [14] concerns Staphylococcus aureus. Put plainly: microbe, parasite or virus in culture. The class given is functional. To be noted: ATCC 29213, 24 h.
Test [15] has as its system Pseudomonas aeruginosa. Put plainly: microbe, parasite or virus in culture. The class given is functional. To be noted: ATCC 27853, 5 h.
Test [16] concerns the target T1, Cell division protein FtsZ (Escherichia coli K-12) (UniProt P0A9A6).
T1 sequence (whole entry): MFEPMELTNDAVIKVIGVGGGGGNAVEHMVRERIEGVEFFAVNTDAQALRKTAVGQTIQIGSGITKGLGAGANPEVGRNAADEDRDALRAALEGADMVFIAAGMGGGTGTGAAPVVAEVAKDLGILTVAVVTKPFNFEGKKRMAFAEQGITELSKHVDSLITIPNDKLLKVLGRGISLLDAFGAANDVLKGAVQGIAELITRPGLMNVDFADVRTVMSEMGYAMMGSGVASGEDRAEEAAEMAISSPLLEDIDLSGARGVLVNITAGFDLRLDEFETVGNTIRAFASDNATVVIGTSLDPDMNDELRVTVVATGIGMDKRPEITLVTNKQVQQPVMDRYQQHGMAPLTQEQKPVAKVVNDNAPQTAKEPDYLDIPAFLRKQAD
The experiment in a line: Inhibition of Escherichia coli ATCC 25922 recombinant N-His6-tagged FtsZ polymerization expressed in Escherichia coli BL21(DE3) by light scattering assay. Put shortly: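 E. coli FtsZ (N-His6, expressed in BL21(DE3), Ni-affinity purified) at 12 µM in 50 mM MES, 5 mM MgCl2, 50 mM KCl, pH 6.5 with compound at various concentrations, 2% DMSO, 30°C. Right-angle light scattering at 400 nm (excitation and emission). 120 s baseline, then polymerization started with 2 mM GTP and followed for 2000 s.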

Test [17] deals with T1, Cell division protein FtsZ (Escherichia coli K-12). Put plainly: (§1) Inhibition of Escherichia coli ATCC 25922 recombinant N-His6-tagged FtsZ polymerization expressed in Escherichia coli BL21(DE3) incubated for 15 mins prior to GTP addition measured after 390 mins by malachite green staining-based GTPase assay. The settings on record: in the assay text read “30 mins” for “390 mins”. An outline of the steps: (§2)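 Purified N-His6 E. coli FtsZ (10 µM) in 50 mM MES, 5 mM MgCl2, 50 mM KCl, pH 6.5 with compound at varying concentrations (2% DMSO), preincubated 15 min at room temperature. 50 μM GTP then added for 30 min at 37°C. Released phosphate measured by Malachite Green reagent (20% v/v) at A620, background-subtracted and read against a phosphate standard curve.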

The test system of test [18] is Streptococcus pyogenes. The experiment in a line: Antibacterial activity against penicillin-resistant Streptococcus pyogenes clinical isolates after 24 hrs by broth microdilution method. In kind it is functional.
Test [19] concerns the target T2, Cell division protein FtsZ (Escherichia coli K-12, UniProt P0A9A6).
T2 sequence (P0A9A6 whole entry): T1 sequence (whole entry)
The description is as §1. To be noted: in the assay text read “30 mins” for “390 mins”. An outline of the steps:
as §2

For test [20], the system named is Staphylococcus aureus. The experiment in a line: Ratio of curcumin MIC to compound MIC for penicillin-susceptible Staphylococcus aureus ATCC 25923. The class given is functional.
In test [21] the test system is Staphylococcus aureus. Put plainly: Ratio of cinnamic acid MIC to compound MIC for penicillin-susceptible Staphylococcus aureus ATCC 25923. The class given is functional.
Test [22] deals with Staphylococcus aureus. The experiment in a line: Ratio of ciprofloxacin MIC to compound MIC for penicillin-susceptible Staphylococcus aureus ATCC 25923. In kind it is functional.
The subject of test [23] is Bacillus subtilis. Put plainly: Antibacterial activity against Bacillus subtilis. The class given is functional. An outline of the steps:
(§3)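 NCCLS tube-dilution MIC using B. subtilis ATCC9372 and E. coli ATCC25922. Strains were grown on Mueller Hinton agar at 37°C for 24 h. […] Tubes were incubated at 37°C for 24 h, and the MIC was read as the last tube without turbidity.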

Test [24] concerns Escherichia coli. Put plainly: Antibacterial activity against Escherichia coli. In kind it is functional. Put shortly:
as §3

Structures are written as SMILES. Values after ≈ are worked out from the molar mass of the structure shown.

In general, IC50 refers to the concentration that inhibits the measured activity by half.

As to `Cc1nc2ccccc2n1C(=O)/C=C/c1ccccc1Cl`, the MIC in the test with Pseudomonas aeruginosa [1] is 128 µg/mL (≈ 431 µM); against Staphylococcus aureus [2], 16 µg/mL (≈ 53.9 µM); in test [3], 4 µg/mL (≈ 13.5 µM); against Escherichia coli [5] it was 128 µg/mL (≈ 431 µM); against Bacillus subtilis [6], more than 128 µg/mL; against Staphylococcus aureus [7] it was 64 µg/mL (≈ 216 µM). Moreover, the MIC with Escherichia coli [8] is 128 µg/mL (≈ 431 µM); against Streptococcus pyogenes [9], more than 128 µg/mL; with Staphylococcus aureus [11], 32 µg/mL (≈ 108 µM); in the test with Bacillus subtilis [12] it was 128 µg/mL (≈ 431 µM); in the test with Staphylococcus aureus [14] it was 128 µg/mL (≈ 431 µM); in the test with Pseudomonas aeruginosa [15], 128 µg/mL (≈ 431 µM). For the same compound, the Ratio in test [4], in test [10] and in test [13] was more than 32 in each case.

With `Cc1nc2ccccc2n1C(=O)/C=C/c1ccc(F)cc1`, the inhibition entry in test [16] and in test [17] was “Dose-dependent effect” in each case. Also, the MIC in the test on Pseudomonas aeruginosa [1] is 128 µg/mL (≈ 457 µM); with Staphylococcus aureus [2], 0.5 µg/mL (≈ 1.78 µM); in [3], 16 µg/mL (≈ 57.1 µM); against Escherichia coli [5], more than 128 µg/mL; against Bacillus subtilis [6], more than 128 µg/mL; against Staphylococcus aureus [7], 64 µg/mL (≈ 228 µM). Besides, the MIC against Escherichia coli [8] was 128 µg/mL (≈ 457 µM); with Streptococcus pyogenes [9], 128 µg/mL (≈ 457 µM); in the test on Staphylococcus aureus [11], 16 µg/mL (≈ 57.1 µM); in the test on Bacillus subtilis [12], 128 µg/mL (≈ 457 µM); against Streptococcus pyogenes [18] it was 64 µg/mL (≈ 228 µM); against Staphylococcus aureus [14], more than 128 µg/mL. In the test on Pseudomonas aeruginosa [15], the MIC is more than 128 µg/mL.

Regarding `Cc1nc2ccccc2n1C(=O)/C=C/c1ccc(Cl)cc1Cl`, the inhibition entry in [16] and in test [17] was “Dose-dependent effect” each time. Also, the MIC with Pseudomonas aeruginosa [1] was 128 µg/mL (≈ 386 µM); against Staphylococcus aureus [2], 1 µg/mL (≈ 3.02 µM); in test [3], 4 µg/mL (≈ 12.1 µM); in the test on Escherichia coli [5], more than 128 µg/mL; against Bacillus subtilis [6], more than 128 µg/mL; against Staphylococcus aureus [7], 16 µg/mL (≈ 48.3 µM). The MIC with Escherichia coli [8] is 128 µg/mL (≈ 386 µM); against Streptococcus pyogenes [9], more than 128 µg/mL; with Staphylococcus aureus [11], 4 µg/mL (≈ 12.1 µM); against Bacillus subtilis [12], 128 µg/mL (≈ 386 µM); in the test with Streptococcus pyogenes [18], 64 µg/mL (≈ 193 µM); against Staphylococcus aureus [14] it was more than 128 µg/mL. In the test on Pseudomonas aeruginosa [15], this compound came in with an MIC of more than 128 µg/mL. For the same compound, the concentration for half-maximal inhibition (IC50) in test [19] was 90.6 µM. The Ratio in test [4], in test [10] and in [13] was more than 32 throughout.

Consider `Cc1nc2ccccc2n1C(=O)/C=C/c1ccc(Cl)cc1`, for which the inhibition entry in test [16] and in test [17] was “Dose-dependent effect” in each case. Moreover, the MIC against Pseudomonas aeruginosa [1] was 128 µg/mL (≈ 431 µM); in the test with Staphylococcus aureus [2], 0.5 µg/mL (≈ 1.68 µM); in [3], 16 µg/mL (≈ 53.9 µM); against Escherichia coli [5] it was more than 128 µg/mL; against Bacillus subtilis [6] it was more than 128 µg/mL; against Staphylococcus aureus [7], 64 µg/mL (≈ 216 µM). Further, the MIC was 128 µg/mL (≈ 431 µM) against Escherichia coli [8]; 32 µg/mL (≈ 108 µM) with Streptococcus pyogenes [9]; 8 µg/mL (≈ 27 µM) against Staphylococcus aureus [11]; 128 µg/mL (≈ 431 µM) in the test with Bacillus subtilis [12]; 8 µg/mL (≈ 27 µM) with Streptococcus pyogenes [18]; more than 128 µg/mL against Staphylococcus aureus [14]. For the same compound, the MIC against Pseudomonas aeruginosa [15] is more than 128 µg/mL.

Turning to `Cc1nc2ccccc2n1C(=O)/C=C/c1ccccc1`, the MIC is 128 µg/mL (≈ 488 µM) against Pseudomonas aeruginosa [1]; 0.25 µg/mL (≈ 0.953 µM) against Staphylococcus aureus [2]; 32 µg/mL (≈ 122 µM) in [3]; more than 128 µg/mL against Escherichia coli [5]; more than 128 µg/mL against Bacillus subtilis [6]; 64 µg/mL (≈ 244 µM) in the test on Staphylococcus aureus [7]. Also, the MIC was 128 µg/mL (≈ 488 µM) in the test with Escherichia coli [8]; 128 µg/mL (≈ 488 µM) in the test with Streptococcus pyogenes [9]; 4 µg/mL (≈ 15.2 µM) with Staphylococcus aureus [11]; 128 µg/mL (≈ 488 µM) in the test on Bacillus subtilis [12]; 128 µg/mL (≈ 488 µM) in the test on Streptococcus pyogenes [18]; more than 128 µg/mL in the test on Staphylococcus aureus [14]. The compound also gave an MIC with Pseudomonas aeruginosa [15] of more than 128 µg/mL. Further, the Ratio with Staphylococcus aureus [20], in the test with Staphylococcus aureus [21] and in the test with Staphylococcus aureus [22] was more than 512 each time.

As to `O=C/C=C/c1ccccc1`, the MIC is 500 µg/mL (≈ 3780 µM) against Bacillus subtilis [23] and 1000 µg/mL (≈ 7570 µM) against Escherichia coli [24].

The values above are taken from ChEMBL document CHEMBL3421607, “Design, synthesis and antibacterial activity of cinnamaldehyde derivatives as inhibitors of the bacterial cell division protein FtsZ” (Eur J Med Chem, 2015).
